SMILES strings stand for the structures. Activity calls are given as the source filed them. No cut-off for these calls is given here.

The species named for test [1] is Cavia porcellus. As to the kind of experiment: Selectivity for delta opioid receptor over kappa opioid receptor in Hartley guinea pig brain membrane. The format is cell membranes.
The target in test [2] is T1, Kappa-type opioid receptor (Cavia porcellus, UniProt P41144). As to the kind of experiment: Displacement of […] from kappa opioid receptor in Hartley guinea pig brain membrane. The format is cell membranes.
T1 sequence (P41144 whole entry): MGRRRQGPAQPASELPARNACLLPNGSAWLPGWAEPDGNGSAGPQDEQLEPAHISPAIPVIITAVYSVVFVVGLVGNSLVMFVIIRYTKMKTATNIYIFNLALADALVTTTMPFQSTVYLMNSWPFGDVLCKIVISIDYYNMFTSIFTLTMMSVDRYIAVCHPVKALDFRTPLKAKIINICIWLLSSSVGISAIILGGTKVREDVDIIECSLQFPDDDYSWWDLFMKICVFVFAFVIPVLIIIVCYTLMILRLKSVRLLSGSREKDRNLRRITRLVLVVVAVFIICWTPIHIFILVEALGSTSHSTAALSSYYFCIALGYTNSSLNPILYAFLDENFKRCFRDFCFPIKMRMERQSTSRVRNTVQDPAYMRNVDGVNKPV
The target of test [3] is Delta-type opioid receptor (Homo sapiens) (UniProt P41143). As to the kind of experiment: Agonist activity at human delta opioid receptor expressed in CHO cells assessed as stimulation of [35S]GTPgammaS binding at 1 uM relative to DPDPE. It counts as functional, cell-based. In short, it runs like this:
(§1)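 Compound was preincubated 20 min at 30 °C, then 60 min with SPA beads. 0.3 nM [35S]GTPγS was added for 30 min.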

The target of test [4] is T2, Mu-type opioid receptor (Mus musculus, UniProt P42866). As to the kind of experiment: Antagonist activity at mu opioid receptor in electrically-induced ddY mouse vas deferens assessed as effect on […]-induced inhibition of electrically-stimulated contraction at 10 uM. As to conditions: read-out: pA2 (converted). It counts as functional, tissue-based.
T2 sequence (P42866 whole entry): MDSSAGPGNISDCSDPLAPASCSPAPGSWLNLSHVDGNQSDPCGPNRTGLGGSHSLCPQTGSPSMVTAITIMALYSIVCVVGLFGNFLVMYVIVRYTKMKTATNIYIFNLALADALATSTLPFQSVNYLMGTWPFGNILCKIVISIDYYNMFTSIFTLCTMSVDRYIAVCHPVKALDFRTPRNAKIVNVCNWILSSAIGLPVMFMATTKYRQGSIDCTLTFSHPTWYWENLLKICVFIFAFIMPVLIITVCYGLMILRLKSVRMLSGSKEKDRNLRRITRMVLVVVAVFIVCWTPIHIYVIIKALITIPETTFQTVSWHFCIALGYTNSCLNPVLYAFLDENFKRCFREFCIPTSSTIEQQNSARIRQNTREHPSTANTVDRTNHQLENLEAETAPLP
Test [5] concerns the target Mu-type opioid receptor (Homo sapiens) (UniProt P35372). As to the kind of experiment: Agonist activity at human mu opioid receptor expressed in CHO cells assessed as stimulation of [35S]GTPgammaS binding at 1 uM relative to DAMGO. The format is functional, cell-based. In short, it runs like this: as §1
The subject of test [6] is Rattus norvegicus. As to the kind of experiment: Antitussive activity in ip dosed Sprague-Dawley rat assessed as reduction in number of capsaicin-induced coughs. It counts as functional.
Test [7] can be described thus: Displacement of [3H]NTI from delta opioid receptor in Hartley guinea pig brain membrane. The format is cell membranes, Cavia porcellus. Put shortly: (§2)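 Brains from 4-week male Hartley guinea pigs were split into forebrain (µ, δ) and cerebellum (κ). Membranes were homogenised in 50 mM Tris-HCl pH 7.4 and held 1 h at 4 °C to remove endogenous ligands.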
For test [8], the target named is T3, Mu-type opioid receptor (Cavia porcellus, UniProt P97266). As to the kind of experiment: Displacement of [3H]DAMGO from mu opioid receptor in Hartley guinea pig brain membrane. It counts as cell membranes. Put shortly:
as §2

Test [9] addresses T4, Kappa-type opioid receptor (Mus musculus, UniProt P33534). As to the kind of experiment: Antagonist activity at kappa opioid receptor in electrically-induced ddY mouse vas deferens assessed as effect on U50,488H-induced inhibition of electrically-stimulated contraction at 10 uM. It counts as functional, tissue-based. The conditions noted are these: read-out: pA2 (converted). In short, it runs like this: (§3)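 Vas deferens from male ddy mice was mounted in a Magnus tube at 37 °C in Krebs-Henseleit gassed with 95% O2/5% CO2 and electrically stimulated. Antagonist was added 20 min before cumulative agonist: DPDPE (δ), U-50,488H (κ) or morphine (µ). Dose ratio is the agonist IC50 with versus without antagonist, as mean of N=4. pA2 = −log([B]/(dose ratio − 1)).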

Test [10] deals with Kappa-type opioid receptor (Homo sapiens) (UniProt P41145). As to the kind of experiment: Agonist activity at human kappa opioid receptor expressed in HEK293 cells assessed as stimulation of [35S]GTPgammaS binding at 1 uM relative to U69,593. The format is functional, cell-based. Put shortly: as §1
Chain of Kappa-type opioid receptor (Homo sapiens) (P41145 whole entry): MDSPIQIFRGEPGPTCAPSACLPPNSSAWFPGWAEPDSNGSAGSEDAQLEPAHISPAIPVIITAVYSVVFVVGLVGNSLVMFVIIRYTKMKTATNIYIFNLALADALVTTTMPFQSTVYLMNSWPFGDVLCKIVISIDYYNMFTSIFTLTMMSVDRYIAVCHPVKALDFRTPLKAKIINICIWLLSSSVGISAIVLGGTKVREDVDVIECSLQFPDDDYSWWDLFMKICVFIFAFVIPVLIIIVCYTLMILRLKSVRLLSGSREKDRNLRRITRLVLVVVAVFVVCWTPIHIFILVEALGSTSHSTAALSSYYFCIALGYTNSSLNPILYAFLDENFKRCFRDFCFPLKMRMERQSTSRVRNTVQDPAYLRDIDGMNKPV
Test [11] is filed under the species Cavia porcellus. As to the kind of experiment: Selectivity for delta opioid receptor over mu opioid receptor in Hartley guinea pig brain membrane. The format is cell membranes.
The nature of test [12]: Binding affinity to guinea pig delta opioid receptor. On the set-up: species or system Cavia porcellus. Put shortly:
as §2

Test [13] concerns Rattus norvegicus. As to the kind of experiment: Antitussive activity in po dosed Sprague-Dawley rat assessed as reduction in number of capsaicin-induced coughs. It counts as functional.
Test [14] has as its target T3, Mu-type opioid receptor. As to the kind of experiment: Binding affinity to guinea pig mu opioid receptor. In short, it runs like this:
as §2

Test [15] deals with T2, Mu-type opioid receptor. As to the kind of experiment: Antagonist activity at mu opioid receptor in electrically-induced ddY mouse vas deferens assessed as effect on morphine-induced inhibition of electrically-stimulated contraction at 30 uM. It counts as functional, tissue-based. As to conditions: read-out: pA2 (converted). Put shortly: as §3
Test [16] concerns the target T4, Kappa-type opioid receptor. As to the kind of experiment: Antagonist activity at kappa opioid receptor in electrically-induced ddY mouse vas deferens assessed as effect on U50,488H-induced inhibition of electrically-stimulated contraction at 30 uM. The conditions noted are these: read-out: pA2 (converted). It counts as functional, tissue-based. In short, it runs like this: as §3

For test [17], the target named is T4, Kappa-type opioid receptor. As to the kind of experiment: Antagonist activity at kappa opioid receptor in electrically-induced ddY mouse vas deferens assessed as effect on U50,488H-induced inhibition of electrically-stimulated contraction at 100 uM. The format is functional, tissue-based. As to conditions: read-out: pA2 (converted). Put shortly: as §3
For test [18], the target named is T5, Delta-type opioid receptor (Mus musculus, UniProt P32300). As to the kind of experiment: Antagonist activity at delta opioid receptor in electrically-induced ddY mouse vas deferens assessed as effect on DPDPE-induced inhibition of electrically-stimulated contraction at 100 uM. The format is functional, tissue-based. The conditions noted are these: read-out: pA2 (converted). In short, it runs like this:
as §3

The target in test [19] is T5, Delta-type opioid receptor. As to the kind of experiment: Antagonist activity at delta opioid receptor in electrically-induced ddY mouse vas deferens assessed as effect on DPDPE-induced inhibition of electrically-stimulated contraction at 10 uM. As to conditions: read-out: pA2 (converted). The format is functional, tissue-based. In short, it runs like this: as §3

Test [20] has as its system Rattus norvegicus. As to the kind of experiment: Effect on Sprague-Dawley rat capsaicin-induced cough nodel assessed as increase in number of coughs at 10 mg/kg, sc. The format is functional, organism-based. Further details: dose 10 mg/kg.
Test [21] addresses T1, Kappa-type opioid receptor. As to the kind of experiment: Binding affinity to guinea pig kappa opioid receptor. In short, it runs like this: as §2
For test [22], the target named is T5, Delta-type opioid receptor. As to the kind of experiment: Antagonist activity at delta opioid receptor in electrically-induced ddY mouse vas deferens assessed as effect on DPDPE-induced inhibition of electrically-stimulated contraction at 30 uM. As to conditions: read-out: pA2 (converted). The format is functional, tissue-based. Put shortly:
as §3

T3 sequence (P97266 whole entry): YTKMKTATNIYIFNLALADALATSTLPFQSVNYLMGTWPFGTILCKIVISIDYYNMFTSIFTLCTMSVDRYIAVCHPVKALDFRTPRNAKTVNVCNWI
Chain of Delta-type opioid receptor (Homo sapiens) (P41143 whole entry): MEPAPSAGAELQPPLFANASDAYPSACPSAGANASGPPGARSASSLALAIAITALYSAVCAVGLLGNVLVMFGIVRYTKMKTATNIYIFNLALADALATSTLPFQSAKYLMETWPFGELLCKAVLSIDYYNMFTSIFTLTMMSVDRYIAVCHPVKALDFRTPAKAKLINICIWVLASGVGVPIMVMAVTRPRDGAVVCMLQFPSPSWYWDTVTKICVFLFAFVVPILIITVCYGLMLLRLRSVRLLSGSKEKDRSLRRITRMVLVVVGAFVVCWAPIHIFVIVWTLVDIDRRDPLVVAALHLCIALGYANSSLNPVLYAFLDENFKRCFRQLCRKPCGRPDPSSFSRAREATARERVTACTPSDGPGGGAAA
Chain of Mu-type opioid receptor (Homo sapiens) (P35372 whole entry): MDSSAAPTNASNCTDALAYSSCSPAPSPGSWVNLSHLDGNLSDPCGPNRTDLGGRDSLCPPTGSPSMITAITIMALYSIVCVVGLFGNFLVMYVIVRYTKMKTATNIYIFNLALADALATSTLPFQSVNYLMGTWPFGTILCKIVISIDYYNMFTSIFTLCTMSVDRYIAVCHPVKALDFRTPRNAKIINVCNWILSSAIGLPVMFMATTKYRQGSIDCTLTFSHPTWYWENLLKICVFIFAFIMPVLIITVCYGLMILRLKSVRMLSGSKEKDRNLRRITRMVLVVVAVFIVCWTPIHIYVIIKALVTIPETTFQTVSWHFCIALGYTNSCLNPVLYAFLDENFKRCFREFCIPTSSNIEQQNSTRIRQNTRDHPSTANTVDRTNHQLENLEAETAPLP
T5 sequence (P32300 whole entry): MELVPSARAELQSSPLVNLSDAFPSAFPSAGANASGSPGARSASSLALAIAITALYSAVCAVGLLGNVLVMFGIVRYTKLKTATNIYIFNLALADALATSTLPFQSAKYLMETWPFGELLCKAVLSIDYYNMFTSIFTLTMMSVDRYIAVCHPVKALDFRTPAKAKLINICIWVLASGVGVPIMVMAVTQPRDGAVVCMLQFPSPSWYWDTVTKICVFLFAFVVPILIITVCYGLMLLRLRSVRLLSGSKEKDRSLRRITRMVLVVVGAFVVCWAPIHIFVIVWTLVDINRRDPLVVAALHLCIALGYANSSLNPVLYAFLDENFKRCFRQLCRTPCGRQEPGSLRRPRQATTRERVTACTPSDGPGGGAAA
T4 sequence (P33534 whole entry): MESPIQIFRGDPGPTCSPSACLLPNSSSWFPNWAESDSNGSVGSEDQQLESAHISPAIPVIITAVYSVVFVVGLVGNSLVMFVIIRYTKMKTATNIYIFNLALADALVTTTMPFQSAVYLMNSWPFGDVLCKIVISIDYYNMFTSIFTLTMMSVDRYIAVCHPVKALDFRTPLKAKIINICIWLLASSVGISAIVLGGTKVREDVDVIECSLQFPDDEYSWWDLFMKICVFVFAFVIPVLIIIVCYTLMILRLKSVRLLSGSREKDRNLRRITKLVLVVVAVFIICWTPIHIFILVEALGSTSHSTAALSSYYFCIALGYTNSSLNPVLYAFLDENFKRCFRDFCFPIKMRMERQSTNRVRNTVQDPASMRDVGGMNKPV

As to `Oc1ccc2c3c1O[C@H]1c4c(c5cccc6c5n4CCCC6)C[C@@]4(O)[C@@H](C2)N(CC2CC2)CC[C@]314`, the Selectivity ratio in [1] is 18; in test [11], 50. Besides, the values for the Ki in test [2], in [7] and in [8] were 40 nM, 2.26 nM and 113 nM, respectively. In addition, the Activity in [3] is 20%; in test [5] it was -1%; in test [10], 32%. The results for the Kb in test [4] and in test [9] were 18.2 nM and 51.3 nM, respectively. In addition, the ED50 in [6] came to 0.0123 mg/kg.
`Oc1ccc2c3c1O[C@H]1c4[nH]c5ccccc5c4C[C@@]4(O)[C@@H](C2)N(CC2CC2)CC[C@]314` [NALTRINDOLE]: the Ki in [12] came out at 0.217 nM; in test [2], 7.44 nM; in test [7] it was 0.135 nM; in test [14] it was 27 nM; in test [8], 12.7 nM. The Selectivity ratio in test [1] was 55; in [11], 94. Besides, the results for the Activity in [3], in test [5] and in [10] were -3%, 5% and 12%, respectively. For the same molecule, in test [13], the 50% effective dose (ED50) came to 1.83 mg/kg.
For `Oc1ccc2c3c1O[C@H]1c4c(c5cccc6c5n4CC6)C[C@@]4(O)[C@@H](C2)N(CC2CC2)CC[C@]314`, the Selectivity ratio in test [1] came out at 27; in [11], 79. The Ki came out at 7.99 nM in [2], 0.295 nM in test [7] and 23.2 nM in test [8]. Besides, the Kb in [15] is 15.8 nM; in [16] it was 7.94 nM. In addition, the figures for the Activity in test [3], in [5] and in [10] were 26%, 0% and 3%, respectively.
Take `Oc1ccc2c3c1O[C@H]1c4[nH]c5c6c(ccc5c4C[C@@]4(O)[C@@H](C2)N(CC2CC2)CC[C@]314)CCCC6`: the Selectivity ratio amounted to 8.2 in test [1] and 32 in test [11]. The figures for the Ki in [2], in test [7] and in test [8] were 52 nM, 6.32 nM and 200 nM, respectively. In addition, the values for the Activity in test [3], in [5] and in [10] were 19%, -1% and 33%, respectively. Also, the results for the Kb in test [17] and in test [18] were 1660 nM and 23.4 nM, respectively.
In the case of `COc1ccc2c3c1O[C@H]1c4c(c5cccc6c5n4CCCC6)C[C@@]4(O)[C@@H](C2)N(CC2CC2)CC[C@]314`, the Kb in test [19] is 295 nM; in [9] it was 17 nM. The Selectivity ratio was 12 in test [1] and over 13 in test [11]. The Ki was 3340 nM in test [2], 274 nM in [7] and over 3670 nM in test [8]. The Activity in test [3] is 45%; in [5] it was -1%; in test [10], 11%.
As to `CN1CC[C@]2(c3cccc(O)c3)Cc3nc4ccccc4cc3C[C@H]2C1` (relative stereo), the outcome in test [20] was Active.
`COc1ccc2c3c1O[C@H]1c4c(c5cccc(C)c5n4C)C[C@@]4(O)[C@@H](C2)N(CC2CC2)CC[C@]314`: the ED50 in [6] is 0.00635 mg/kg.
As for `CCn1c2c(c3cccc(C)c31)C[C@@]1(O)[C@H]3Cc4ccc(OC)c5c4[C@@]1(CCN3CC1CC1)[C@H]2O5`, the results for the Selectivity ratio in test [1] and in [11] were 21 and over 17, respectively. Moreover, the Ki in [2] was 4650 nM; in test [7], 218 nM; in [8], over 3670 nM. The Activity in [3] worked out at 47%; in [5], 1%; in [10], 21%. In test [6], the ED50 came out at 0.00179 mg/kg.
Take `COc1ccc2c3c1O[C@H]1c4c(c5cccc6c5n4CCC6)C[C@@]4(O)[C@@H](C2)N(CC2CC2)CC[C@]314.CS(=O)(=O)O`: the Selectivity ratio is 42 in [1] and over 46 in test [11]. Besides, the Ki is 3290 nM in [2], 79 nM in [7] and over 3670 nM in [8]. The Activity was 47% in test [3], -1% in [5] and 8% in [10]. The ED50 in [13] is 0.0064 mg/kg. Further, the Kb in test [17] is 67.6 nM.
As to `COc1ccc2c3c1O[C@H]1c4[nH]c5ccccc5c4C[C@@]4(O)[C@@H](C2)N(CC2CC2)CC[C@]314`, the Ki in test [12] turned out to be 6.57 nM; in [21], 3910 nM; in test [14], 2510 nM.
Take `CCCn1c2c(c3ccccc31)C[C@@]1(O)[C@H]3Cc4ccc(OC)c5c4[C@@]1(CCN3CC1CC1)[C@H]2O5`: the ED50 in [6] was determined as 0.0148 mg/kg.
Turning to `Oc1ccc2c3c1O[C@H]1c4c(c5cccc6c5n4CCC6)C[C@@]4(O)[C@@H](C2)N(CC2CC2)CC[C@]314`, the Selectivity ratio in test [1] was determined as 22; in test [11], 90. Moreover, the Ki is 15.1 nM in [2], 0.673 nM in test [7] and 60.6 nM in test [8]. The Kb in test [15] was 12.6 nM; in [16], 27.5 nM; in [22] it was 0.794 nM. For the same molecule, the Activity is -2% in [3], 1% in [5] and 26% in [10].
Consider `Cn1c2c(c3ccccc31)C[C@@]1(O)[C@H]3Cc4ccc(O)c5c4[C@@]1(CCN3CC1CC1)[C@H]2O5`, for which the ED50 in test [6] was found to be 0.204 mg/kg.

(Values after ChEMBL document CHEMBL1155897, “Structure-antitussive activity relationships of naltrindole derivatives. Identification of novel and potent antitussive agents” (J Med Chem, 2008).)
